Source: ChEMBL document CHEMBL1157140, “Design and synthesis of trans 2-(furan-2-yl)vinyl heteroaromatic iodides with antitumour activity” (2008)

System: MCF7
Experiment: Cytotoxicity against human MCF7 cells after 3 days by MTT assay
Assay type: functional
Conditions: MCF7, 72 h
Method in brief: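 MCF7 cells kept in medium with heat-inactivated foetal bovine serum, 2 mM L-alanyl-L-glutamine and penicillin–streptomycin at 37 °C, 5% CO₂. Seeded at 5 × 10³ cells/0.33 cm², then dosed after 24 h at final 0.01–100. Incubated 3 days, then MTT read at 570 nm. Each point averages 8 wells; untreated cells serve as control.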

**Q.** How did the GI50 turn out when `C[n+]1ccccc1/C=C/c1ccc(-c2ccc(Br)cc2)o1` was run?
**A.** 1 µM

**Q.** For `C[n+]1ccccc1/C=C/c1ccc(-c2ccc(Cl)c(Cl)c2)o1`, which GI50 is on record?
**A.** 0.38 µM

**Q.** How did the GI50 turn out when `C(=C\c1ccco1)/c1cccc(/C=C/c2ccco2)n1` was run?
**A.** 2.51 µM

**Q.** How did the GI50 turn out when `Cn1cc[n+](C)c1/C=C/c1ccco1` was run?
**A.** 100 µM

**Q.** With `Cn1cc[n+](C)c1/C=C/c1ccc(-c2ccccc2Cl)o1` as the compound, how does the GI50 read?
**A.** 1.38 µM

**Q.** Which GI50 does the source give for `C[n+]1c(/C=C/c2ccc(-c3cccc(Cl)c3)o2)ccc2ccccc21` here?
**A.** 0.0575 µM

**Q.** `C[n+]1ccccc1/C=C/c1ccc(-c2cc(C(F)(F)F)ccc2Cl)o1` was tested. Which GI50 did it give?
**A.** 0.331 µM

**Q.** How did the GI50 turn out when `C[n+]1ccccc1/C=C/c1ccc(-c2ccccc2Cl)o1` was run?
**A.** 2.24 µM

**Q.** For `Cn1cc[n+](C)c1/C=C/c1ccc(-c2cc(Cl)ccc2Cl)o1`, which GI50 is on record?
**A.** 0.191 µM

**Q.** How did the GI50 turn out when `C[n+]1ccccc1/C=C/c1ccco1` was run?
**A.** 70.8 µM

**Q.** For `C[n+]1ccccc1/C=C/c1ccc(-c2cccc(Cl)c2)o1`, which GI50 is on record?
**A.** 0.135 µM

**Q.** `C[n+]1ccccc1/C=C/c1ccc(-c2cc(Cl)ccc2Cl)o1` was tested. Which GI50 did it give?
**A.** 0.038 µM

**Q.** For `C[n+]1c(/C=C/c2ccc(-c3ccc(Cl)cc3[N+](=O)[O-])o2)ccc2ccccc21`, which GI50 is on record?
**A.** 1.74 µM

**Q.** Which GI50 does the source give for `C[n+]1c(/C=C/c2ccc(Br)o2)ccc2ccccc21` here?
**A.** 3.16 µM

**Q.** `C[n+]1ccccc1/C=C/c1ccc(-c2ccc(Cl)cc2Cl)o1` was tested. Which GI50 did it give?
**A.** 0.126 µM

**Q.** How did the GI50 turn out when `COc1ccc(-c2ccc(/C=C/c3ccc4ccccc4[n+]3C)o2)cc1Cl` was run?
**A.** 0.191 µM

**Q.** Which GI50 does the source give for `COc1ccc(-c2ccc(/C=C/c3n(C)cc[n+]3C)o2)cc1Cl` here?
**A.** 0.224 µM

**Q.** `C[n+]1c(/C=C/c2ccc(-c3ccc(Cl)cc3)o2)ccc2ccccc21` was tested. Which GI50 did it give?
**A.** 0.126 µM

**Q.** With `Cn1cc[n+](C)c1/C=C/c1ccc(-c2ccc(Br)cc2)o1` as the compound, how does the GI50 read?
**A.** 0.617 µM

**Q.** With `C[n+]1ccccc1/C=C/c1ccc(Br)o1` as the compound, how does the GI50 read?
**A.** 7.94 µM

**Q.** With `C[n+]1ccccc1/C=C/c1ccc(-c2ccc(Cl)cc2)o1` as the compound, how does the GI50 read?
**A.** 0.219 µM

**Q.** `Cc1ccc(/C=C/c2n(C)cc[n+]2C)o1` was tested. Which GI50 did it give?
**A.** 33.1 µM

**Q.** For `Cn1cc[n+](C)c1/C=C/c1ccc(-c2cccc(Cl)c2)o1`, which GI50 is on record?
**A.** 1.74 µM

**Q.** With `Cn1cc[n+](C)c1/C=C/c1ccc(-c2ccc(Cl)cc2)o1` as the compound, how does the GI50 read?
**A.** 0.631 µM

**Q.** With `COc1ccc(-c2ccc(/C=C/c3cccc[n+]3C)o2)cc1Cl` as the compound, how does the GI50 read?
**A.** 0.0661 µM

**Q.** Which GI50 does the source give for `Cn1cc[n+](C)c1/C=C/c1ccc(Br)o1` here?
**A.** 39.8 µM
